The source of these data is ChEMBL document CHEMBL1151927, “CSI-FID: high throughput label-free detection of DNA binding molecules” (Bioorg Med Chem Lett, 2009).

The structures appear in SMILES notation. Calls of active or inactive are those of the source. The calls are words filed in the database; no cut-off is given here.

Type in all cases: nucleic-acid assay
Assay [1] concerns Nucleic Acid. Nature of the assay: Displacement of ethidium bromide from minor groove region of DNA at 3 uM by […] analysis. The method, boiled down: (§1)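 CSI microarray of hairpinned dsDNA probes covering all 9 bp permutations. The array was incubated 1 h with 6 μM EtBr in binding buffer (100mM NaCl, 100mM Tris pH 8.0). Unlabeled ligand (3 μM) was then added to the EtBr solution for a further 1 h to reach equilibrium. Per-feature ratio of displaced to undisplaced EtBr fluorescence, expressed as FD = 1−(1−Rseq)/(1−RMax).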

The test system of assay [2] is Nucleic Acid. Kind of assay: Displacement of ethidium bromide from DNA TAGAATA region at 3 uM by […] analysis. The method, boiled down:
as §1

Assay [3] has as its system Nucleic Acid. Nature of the assay: Displacement of ethidium bromide from DNA TGAATAA region at 3 uM by […] analysis. In a few lines: as §1
For assay [4], the system named is Nucleic Acid. Kind of assay: Displacement of ethidium bromide from DNA TATTAGA region at 3 uM by […] analysis. The method, boiled down: as §1
Assay [5] concerns Nucleic Acid. Nature of the assay: Displacement of ethidium bromide from DNA AATA region by […] analysis. The method, boiled down:
as §1

Assay [6] concerns Nucleic Acid. Kind of assay: Displacement of ethidium bromide from DNA AAAA region by […] analysis. In a few lines: as §1
Assay [7] concerns Nucleic Acid. Nature of the assay: Displacement of ethidium bromide from DNA ATAA region by […] analysis. The method, boiled down: as §1
Assay [8] deals with Nucleic Acid. Kind of assay: Displacement of ethidium bromide from DNA TAAA region by […] analysis. In a few lines: as §1
Assay [9] has as its system Nucleic Acid. Kind of assay: Displacement of ethidium bromide from DNA ATTA region by […] analysis. The method, boiled down:
as §1

Assay [10] relates to Nucleic Acid. Kind of assay: Displacement of ethidium bromide from DNA AAAT region by […] analysis. The method, boiled down: as §1
In assay [11] the test system is Nucleic Acid. Kind of assay: Displacement of ethidium bromide from DNA ATAT region by […] analysis. The method, boiled down:
as §1

Assay [12] concerns Nucleic Acid. Kind of assay: Displacement of ethidium bromide from DNA TATA region by […] analysis. The method, boiled down: as §1
Assay [13] has as its system Nucleic Acid. Nature of the assay: Displacement of ethidium bromide from DNA TTAA region by […] analysis. In a few lines:
as §1

Assay [14] deals with Nucleic Acid. Kind of assay: Binding affinity to minor groove region of DNA.

Usually Kd stands for the free concentration of one partner at which half of the binding sites on the other are occupied at equilibrium, for simple one-to-one binding. A higher Kd goes with a looser complex. For `Cn1cc(NC(=O)c2cc(NC(=O)CNC(=N)N)cn2C)cc1C(=O)NCCC(=N)N` [NETROPSIN], the outcome in the assay with Nucleic Acid [1], with Nucleic Acid [2], in the assay on Nucleic Acid [3], in the assay with Nucleic Acid [4], in the assay with Nucleic Acid [5] and in the assay on Nucleic Acid [6] was Active. For the same compound, the result with Nucleic Acid [7], in the assay on Nucleic Acid [8], in the assay with Nucleic Acid [9], with Nucleic Acid [10], in the assay on Nucleic Acid [11] and with Nucleic Acid [12] was Active. In addition, the outcome with Nucleic Acid [13] was Active. The compound further gave a dissociation constant Kd at Nucleic Acid [14] of 1 nM.
